Not all results are given here.
HKDC1 act – HKDC1 hexokinase activators, primary screen, biochemical, fluorescence, uHTS; Q2TB90; recombinant HKDC1, G6PDH/diaphorase resazurin fluorescence; stronger effect = lower value; activity change, negative = activation, % at 20 µM; 340,000 tested, 0.056% active; AID 493187, 2011;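 active means activation of 40% or more at 20 µM, a change of -40% or lower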
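Dosing: single compound dose of 20 µM, 1% DMSO final / Test system: in-house human HKDC1 enzyme, G6PDH and diaphorase coupling enzymes / Quantity: 5 µg/mL HKDC1 final / Incubation: enzyme reaction 90 min, room temperature, in dark / Buffer or medium: pH 8.0 Tris with MgCl2 / Detection: coupled resazurin-to-resorufin fluorescence, Ex 525/Em 613 nm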
A number is an active result; . = inactive.

SMILES | HKDC1 act
COC1=CC(=O)C(C2CC(=O)c3c(O)cc(O)cc3O2)=CC1=O (stereo unspecified) | .
COC(=O)c1sc(NC(=O)CSc2nc3nc(C)cc(C)n3n2)c(C(=O)OC)c1C | .
CC(=O)n1cc(N(C(=O)CCl)c2ccc(C)cc2)c2ccccc21 | .
O=C(CSc1nc(-c2ccc(F)cc2)nc2c1Cc1ccccc1O2)Nc1ccc(C(=O)O)cc1 | .
Cc1cccn2c(=O)c3cc(C(N)=S)c(=N)n(CCCN4CCOCC4)c3nc12 | -53.8
Cc1oc2c(c1C(=O)c1ccc(Cl)cc1)C(=O)C(=O)c1ccccc1-2 | .
COc1ccc(-c2nc3c(C(=O)NCCN(C)C)cccc3c3ccccc23)cc1 | .
N=C1/C(=C\c2ccc(-c3ccc(C(=O)O)cc3)o2)C(=O)N=C2SC=C(c3ccccc3)N12 | .
O=C(O)c1cc(O)c2c(c1)[C@@H]([C@H]1c3cc(C(=O)O)cc(O)c3C(=O)c3c(O[C@@H]4O[C@H](CO)[C@@H](O)[C@H](O)[C@H]4O)cccc31)c1cccc(OC3O[C@H](CO)[C@@H](O)[C@H](O)[C@H]3O)c1C2=O (stereo partly specified) | .
COc1ccc(OC(=O)N2C/C(=C/c3ccccc3)C(=O)/C(=C\c3ccccc3)C2)cc1 | .
Cc1cc(C)cc(-n2c(N)c(C(=O)Nc3c(C)n(C)n(-c4ccccc4)c3=O)c3nc4ccccc4nc32)c1 | .
C=CC(=O)N1C/C(=C/c2ccc(F)cc2)C(=O)/C(=C\c2ccc(F)cc2)C1 | .
CN1CCN(C2=C(Cl)C(=O)c3ccccc3C2=O)CC1 | .
Cc1cc2cc(CCNC(=O)c3ccc(S(=O)(=O)N4CCOCC4)cc3)c(=O)[nH]c2cc1C | .
Cc1cc([N+](=O)[O-])nn1CC(=O)N/N=C/c1ccc(O)cc1O | -49.3
COC(=O)CCC(=O)OC1(C)C(=O)C2=CN(C3CCCC3)C(c3ccc(OC)cc3)=CC2=C(Br)C1=O (stereo unspecified) | .
Cc1ccc2c(c1C)-c1c(ccc(C)c1C)C(=O)C2=O | .
O=C(CCc1ccccc1)NCC(=O)N/N=C/c1ccc(O)cc1O | -43
Oc1ccc2ccccc2c1C=Nc1ccccc1Br | .
CCCN(CCC)C(=S)NC(=O)c1ccc(-c2ccccc2)cc1 | -48
CN1CCN(C2=C(Cl)C(=O)C(c3cnc(N4CCCCC4)s3)=C(Cl)C2=O)CC1 | .
COCc1cc(SC2CCCCC2)nc(C)n1 | .
N=C1/C(=C/c2coc3ccccc3c2=O)C(=O)N=C2SC(c3ccco3)=NN12 | .
Cc1[nH]n(-c2ccccc2)c(=O)c1/C=N/Nc1nncc(-c2ccccc2)n1 | -47
Cc1cc(/C=C\c2ccc3cc(N(C)C)ccc3[n+]2C)c(C)n1-c1ccccc1 | .
SMILES | HKDC1 act
COc1ccc(Oc2cc(C)nc(Cl)n2)nn1 | -78
O=C1OC(c2ccccc2)=N/C1=C/c1cccc(OC(=O)c2cccs2)c1 | .
CCN(CC)C(=O)c1ccc(C(=O)c2c(C)cc(C)cc2C)cc1 | .
O=C(/C=C/Sc1ccccc1)c1ccccc1 | .
CC(C)(C=O)C1=CC(=O)c2ccccc2C1=O | .
C[n+]1c2cc(N)ccc2cc2ccc(N)cc21 | .
Cc1cc(O)c(-c2cc(O)c(C)cc2O)cc1O | .
CC(=O)NC1C(=O)N(CCN2CCOCC2)c2ccc(Cl)cc21 (stereo unspecified) | .
COc1ccc(-n2c(C)cc(C(=O)CCl)c2C)cc1 | .
Cc1ccccc1NC1=C/C(=N\S(=O)(=O)c2cccs2)c2ccccc2C1=O | .
O=C(Nc1ccc2nc(-c3ccco3)c(-c3ccco3)nc2c1)N1CCN(c2ccccn2)CC1 | .
COc1cc(-c2ccc(Nc3ccccc3C(=O)O)c(OC)c2)ccc1Nc1ccccc1C(=O)O | .
COC1(NS(=O)(=O)c2ccc(Br)cc2)C(C)=CC(=O)C=C1C | .
COc1ccc2cc(/C=N/NC(=O)c3c(Cl)cnn3C)c(Cl)nc2c1 | -75
O=C(c1c[nH]c(C(=O)C(Cl)(Cl)Cl)c1)c1ccccc1F | .
Cc1cccc(N=C2NN=C(c3c(C)[nH]c4ccccc34)CS2)c1 | -41.0
Cc1cc(C)c2c(=O)[nH]cnc2n1 | .
O=C1C=C(c2c(O)ccc3ccccc23)c2ccccc2C1=O | .
COc1ccc(C2=CC3=C(Br)C(=O)C(C)(OC(=O)C4CCCC4)C(=O)C3=CO2)cc1 (stereo unspecified) | .
Cc1cc2cc(CN(Cc3cccs3)S(=O)(=O)c3ccc4c(c3)OCCO4)c(=O)[nH]c2cc1C | -47
Cc1ccccc1NC(=S)N/N=C/c1ccc(O)cc1O | -42
CCCCNC(=O)c1sc(=S)n2c1[nH]c(=O)c1ccc(C(=O)NCCc3ccc(OC)c(OC)c3)cc12 | .
O=C(O)c1cccc(-n2cccc2/C=C2/NC(=O)N(c3ccc(Cl)cc3)C2=O)c1 | .
Cc1cc(C)n2nc(SCc3nnc(SCc4ccccc4C)s3)nc2n1 | .
O=S(=O)(O)c1cc(O)c2ccc(Nc3ccccc3)cc2c1 | .
SMILES | HKDC1 act
Cc1cccc2c(N=NC(=O)c3ccc(NS(=O)(=O)c4cccs4)cc3)c(O)[nH]c12 | .
O=c1[nH]c(=O)c2nc3c4ccccc4c4ccccc4c3nc2[nH]1 | .
Cc1cccc(-n2c3nc(=O)[nH]c(=O)c-3cc3cc([N+](=O)[O-])ccc32)c1 | .
O=C(O)[C@@H](c1ccccc1)N1Cc2ccccc2C1=O | .
COc1cccc(/C=N/Nc2ccc([N+](=O)[O-])cn2)c1O | .
Oc1c(Br)cc(Br)cc1/C=N/c1nc2c(s1)CCCC2 | .
O=C(CN(C(=O)CCC(=O)Nc1ccccn1)c1ccc2c(c1)OCO2)NCc1ccc(F)cc1 | -45.5
CCOC(=O)c1cc2c(=Cc3ccc(N(C)C)cc3)c3ccccc3n2[n+]1C | .
CC(C)c1nc2oc3c(NCCO)ncnc3c2c2c1COC(C)(C)C2 | .
CCOC(=O)c1c(C)[nH]c(C2=NNC(=Nc3ccccc3)SC2)c1C | -306
CCn1c2ccccc2c2nc3cc(S(=O)(=O)N4CCOCC4)ccc3nc21 | -61
Cc1cc(SCC(=O)N/N=C/c2ccc(O)c(O)c2O)c(C)cc1Br | .
NS(=O)(=O)c1ccc(N/N=C/c2ccc(O)c(O)c2O)c([N+](=O)[O-])c1 | .
O=C(CCl)N1c2ccccc2Sc2c1ccc1ccccc21 | .
O=C(O)c1ccc(N2C(=O)/C(=C/c3ccc(-c4ccc([N+](=O)[O-])cc4)o3)C=C2c2ccccc2)cc1 | .
COc1cc(/C=C(\C#N)c2nc3ccc(C)cc3[nH]2)cc([N+](=O)[O-])c1O | .
O=C1NN(c2ccc(F)c(Cl)c2)C(=O)/C1=C\c1cccc(OC(=O)c2cccs2)c1 | .
O=C1C(SCCO)=C(SCCO)C(=O)c2ccccc21 | .
COC(=O)c1ccc(CCc2cc(O)c(Br)cc2O)cc1 | .
NC1=C(Br)C(=O)c2ncccc2C1=O | .
COC1=C(OC)C(=O)C(Sc2ccc3ccccc3c2)=CC1=O | .
CCCCC(=O)NC(c1ccc(N(CC)CC)cc1)c1ccc2cccnc2c1O (stereo unspecified) | -46
NC1=CC(=O)C(=O)c2ccccc21 | .
Cc1ccc(N=c2ssnc2Cl)cc1 | -50.8
CC(=O)Oc1cccc2c1C(=O)C1CC=CC(OC(C)=O)C1C2=O (stereo unspecified) | -45
CN(C)c1ncc(C2=C(Cl)C(=O)C(N3CCCC3)=C(Cl)C2=O)s1 | .
O=C(CSc1nnc(CCCN2C(=O)c3cccc4cccc(c34)C2=O)n1-c1ccccc1)N1CCN(CCO)CC1 | .

Source: PubChem BioAssay
